From ChEMBL document CHEMBL3352166, “Structure-guided design and development of novel benzimidazole class of compounds targeting DNA gyraseB enzyme of Staphylococcus aureus” (Bioorg Med Chem, 2014)
Converted amounts (≈) assume the structure as drawn.

Tests used:
DNA gyrase = DNA gyrase (Staphylococcus aureus, UniProt P0A0K8+P20831); assay: Inhibition of Staphylococcus aureus DNA gyrase-mediated supercoiling of relaxed DNA using pBR 322 as substrate by agarose gel electrophoresis analysis; format: protein-complex assay
DNA gyrase, sequence (P0A0K8 whole entry): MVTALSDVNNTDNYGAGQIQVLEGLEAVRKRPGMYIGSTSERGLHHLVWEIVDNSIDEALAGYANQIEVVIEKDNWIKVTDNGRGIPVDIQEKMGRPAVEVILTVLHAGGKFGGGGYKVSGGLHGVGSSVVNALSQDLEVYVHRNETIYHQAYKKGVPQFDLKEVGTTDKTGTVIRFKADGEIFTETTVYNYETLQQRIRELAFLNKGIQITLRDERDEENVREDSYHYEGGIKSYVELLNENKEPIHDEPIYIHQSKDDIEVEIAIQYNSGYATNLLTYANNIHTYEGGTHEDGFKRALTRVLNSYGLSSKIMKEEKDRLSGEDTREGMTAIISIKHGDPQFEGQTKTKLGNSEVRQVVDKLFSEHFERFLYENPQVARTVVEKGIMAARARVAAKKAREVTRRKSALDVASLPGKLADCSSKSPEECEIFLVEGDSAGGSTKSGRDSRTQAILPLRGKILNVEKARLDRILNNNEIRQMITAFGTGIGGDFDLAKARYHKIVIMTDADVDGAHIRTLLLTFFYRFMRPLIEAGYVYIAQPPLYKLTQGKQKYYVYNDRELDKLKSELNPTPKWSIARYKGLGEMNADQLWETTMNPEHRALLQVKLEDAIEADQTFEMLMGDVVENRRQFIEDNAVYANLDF
DNA gyrase, sequence (P20831 whole entry): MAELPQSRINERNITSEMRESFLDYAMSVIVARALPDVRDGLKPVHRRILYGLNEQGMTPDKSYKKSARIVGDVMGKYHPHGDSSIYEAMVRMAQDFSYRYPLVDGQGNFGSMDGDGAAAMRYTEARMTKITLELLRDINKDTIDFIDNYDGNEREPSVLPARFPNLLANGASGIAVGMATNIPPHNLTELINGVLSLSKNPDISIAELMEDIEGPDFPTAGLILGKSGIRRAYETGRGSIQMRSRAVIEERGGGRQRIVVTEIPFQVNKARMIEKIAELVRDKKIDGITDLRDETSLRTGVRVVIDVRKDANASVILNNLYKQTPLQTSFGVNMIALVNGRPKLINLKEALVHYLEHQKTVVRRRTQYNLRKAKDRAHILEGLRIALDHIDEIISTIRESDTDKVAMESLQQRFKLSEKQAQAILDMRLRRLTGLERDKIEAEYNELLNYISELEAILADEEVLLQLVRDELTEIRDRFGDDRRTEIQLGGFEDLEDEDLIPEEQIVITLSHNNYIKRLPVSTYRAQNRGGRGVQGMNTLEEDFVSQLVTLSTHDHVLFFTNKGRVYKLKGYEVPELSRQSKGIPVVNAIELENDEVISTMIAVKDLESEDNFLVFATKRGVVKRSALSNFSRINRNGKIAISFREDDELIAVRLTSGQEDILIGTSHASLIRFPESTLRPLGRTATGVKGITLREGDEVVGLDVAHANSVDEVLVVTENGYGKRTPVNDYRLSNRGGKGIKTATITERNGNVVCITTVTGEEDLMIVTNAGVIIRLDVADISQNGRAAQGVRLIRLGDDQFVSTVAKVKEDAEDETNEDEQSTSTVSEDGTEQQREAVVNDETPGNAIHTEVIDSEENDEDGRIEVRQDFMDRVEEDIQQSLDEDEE

Staphylococcus aureus [1] = assay: Antimicrobial activity against Staphylococcus aureus MTCC 3160 after 16 to 24 hrs by agar dilution method; format: functional
Outline: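 MIC by agar dilution per CLSI on Mueller-Hinton agar. Overnight colonies were suspended to about 10^6 cfu/mL, and 1 mL was added to 19 mL medium. Compounds were made up in 0.9% saline and tested over about 10 doubling dilutions, 100 µM to 0.1 µM. Plates ran 16-20 h at 35 °C in ambient air. MIC was the lowest concentration preventing visible growth.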

DNA gyrase subunit B = DNA gyrase subunit B (Staphylococcus aureus, UniProt P0A0K8); assay: Inhibition of Staphylococcus aureus DNA gyrase B ATPase activity
DNA gyrase subunit B, sequence (P0A0K8 whole entry): as the sequence (P0A0K8 whole entry) above

[2] = Cytotoxicity against human HEK293 cells assessed as reduction in cell viability at 100 uM after 72 hrs by MTT assay; format: cell-based; settings: read-out: INH
Outline: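 HEK-293 cells were seeded at 5000 per well and left 24 h, then washed. They were exposed to 100 µM in RPMI + 5% FBS + 1% penicillin/streptomycin, with final DMSO ≤0.5%, for 72 h at 37 °C in 5% CO2. DMSO-treated cultures served as controls. Viability was read by MTT at 570 nm, in triplicate, as percentage inhibition.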

Staphylococcus aureus [3] = assay: Inhibition of biofilm formation in methicillin-resistant Staphylococcus aureus MTCC 96 after 24 hr incubation by tissue culture plate method; settings: MTCC 96, 24 h
Staphylococcus aureus [4] = assay: Antimicrobial activity against methicillin-resistant Staphylococcus aureus MTCC 96 after 16 to 24 hrs by agar dilution method; format: functional
Outline: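 Agar dilution per CLSI guidelines on Mueller-Hinton agar. Overnight colonies suspended to about 10^6 cfu/mL, and 1 mL added to 19 mL medium. Stocks in 0.9% saline, tested over about 10 doubling dilutions from 100 µM to 0.1 µM. Plates incubated at 35 °C in ambient air for 16-20 h. MIC taken as the lowest concentration preventing visible growth.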

Staphylococcus aureus [5] = assay: Antimicrobial activity against Staphylococcus aureus infected in CD1 mouse assessed as animal protection at 5 mg/kg, iv treated 4 hrs after infection measured 24 hrs post infection; format: functional
Outline: (§1)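 Female CD-1 mice (20–25 g, ten per group) were infected intraperitoneally with 3 × 10^7 cfu/mouse, slightly above LD100. Test compound was given iv at 5, 10 or 25 mg/kg at infection and 4 h post infection. Vancomycin at 5 mg/kg served as comparator. Survival was scored 24 h post infection.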

Staphylococcus aureus [6] = assay: Antimicrobial activity against Staphylococcus aureus infected in CD1 mouse assessed as animal protection at 25 mg/kg, iv treated 4 hrs after infection measured 24 hrs post infection
Staphylococcus aureus [7] = assay: Antimicrobial activity against Staphylococcus aureus infected in CD1 mouse assessed as animal protection at 10 mg/kg, iv treated 4 hrs after infection measured 24 hrs post infection; format: functional; outline: as §1
Danio rerio [8] = organism: Danio rerio; assay: Cardiotoxicity in zebra fish assessed as change in heart rate up to 30 uM; format: toxicity, organism-based; settings: zebrafish, in vivo
Outline: (§2)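 Zebrafish larvae at 3 dpf were dosed in 24-well plates, 5 embryos per well, in 0.1% DMSO vehicle at 1–30 µM for 4 h at 28 °C. Terfenadine 20 µM was the positive control. Atrial and ventricular beats were watched by light microscopy, timing 30 beats and averaging 5 embryos per well. Results are mean ± SEM, with significance versus control.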

Danio rerio [9] = organism: Danio rerio; assay: Cardiotoxicity in zebra fish assessed as AV ratio up to 30 uM; format: organism-based; settings: zebrafish, in vivo; outline: as §2

Structure (SMILES) | IC50 (DNA gyrase) [µM] | MIC (Staphylococcus aureus [1]) [µM] | IC50 (DNA gyrase subunit B) [µM] | cytotoxicity at 72 h, 100 µM [2] [%] | IC50 (Staphylococcus aureus [3]) [µM] | MIC (Staphylococcus aureus [4]) [µM] | Activity (Staphylococcus aureus [5]) [%] | Activity (Staphylococcus aureus [6]) [%] | Activity (Staphylococcus aureus [7]) [%] | Activity (Danio rerio [8]) | Activity (Danio rerio [9])
O=C(O)CSCC(=O)Nc1ccc(-c2nc3cc([N+](=O)[O-])ccc3[nH]2)cc1 | 2.1 | 8.09 (≈ 3.12 µg/mL) | 3.13 | 25.2 | 10.3 | 17 (≈ 6.56 µg/mL) | – | – | – | – | –
O=C(O)CCCC(=O)Nc1ccc(-c2nc3cc(F)ccc3[nH]2)cc1 | 1.13 | 4.57 (≈ 1.56 µg/mL) | 1.32 | 7.59 | 9.63 | 9.15 (≈ 3.12 µg/mL) | 60 | 100 | 80 | Non-toxic | Non-toxic
O=C(O)COCC(=O)Nc1ccc(-c2nc3cc(Cl)ccc3[nH]2)cc1 | 12.5 | 34.7 (≈ 12.5 µg/mL) | 15.3 | 29.7 | 71.2 | 69.5 (≈ 25 µg/mL) | – | – | – | – | –
O=C(O)CSCC(=O)Nc1ccc(-c2nc3cc(Cl)ccc3[nH]2)cc1 | 12.1 | 4.15 (≈ 1.56 µg/mL) | 13.8 | 23 | 9.72 | 4.15 (≈ 1.56 µg/mL) | – | – | – | – | –
O=C(O)COCC(=O)Nc1ccc(-c2nc3cc([N+](=O)[O-])ccc3[nH]2)cc1 | 5.8 | 33.8 (≈ 12.5 µg/mL) | 8.51 | 31.3 | 83.2 | 47 (≈ 17.4 µg/mL) | – | – | – | – | –
COc1ccc2[nH]c(-c3ccc(NC(=O)COCC(=O)O)cc3)nc2c1 | 3.06 | 17.6 (≈ 6.25 µg/mL) | 4.34 | 23.3 | 31.7 | 17.6 (≈ 6.25 µg/mL) | – | – | – | – | –
COc1ccc2[nH]c(-c3ccc(NC(=O)CSCC(=O)O)cc3)nc2c1 | 16 | 67.3 (≈ 25 µg/mL) | 9.31 | 22.6 | > 100 | 67.3 (≈ 25 µg/mL) | – | – | – | – | –
O=C(O)COCC(=O)Nc1ccc(-c2nc3cccnc3[nH]2)cc1 | 4.7 | 19.1 (≈ 6.25 µg/mL) | 6.93 | 38.7 | 82.5 | 38.3 (≈ 12.5 µg/mL) | – | – | – | – | –
O=C(O)CSCC(=O)Nc1ccc(-c2nc3cccnc3[nH]2)cc1 | 1.7 | 4.55 (≈ 1.56 µg/mL) | 2.31 | 31.9 | 11.3 | 9.12 (≈ 3.12 µg/mL) | – | – | – | – | –
